Assay outcomes: PubChem BioAssay, Johns Hopkins Ion Channel Center
RGS4 act = potentiators or activators of RGS4 | HEK293 M3R/inducible RGS4, carbachol calcium flux Fluo4; active compounds read low | B-score at 10 µM | actives 0.92% (n = 310,000) | AID 463111;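 active = B-score of the integrated calcium signal more than 4 SD below the library mean, with starting fluorescence not abnormally high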;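 also: negative B-score means reduced calcium response which marks RGS4 activation or potentiation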
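Detection: kinetic calcium fluorescence imaging with Fluo4-AM dye, 2 µM / Material: HEK293 cells with stable M3R and inducible RGS4 / Schedule: recording 10 s baseline at 1 Hz, 100 s post-agonist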
MrgX1 ag = activates human MrgX1 receptor signaling. Q96LB2. MrgX1-HEK293 cells, Fluo-4 calcium fluorescence, agonist mode; active compounds read high. B-score at 10 µM. actives 0.44% (n = 310,000). AID 588627;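 active = calcium response B-score plate-corrected fluorescence ratio at least 3 library SD, with starting fluorescence B-score inside 5 SD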
Target sequence (Q96LB2 whole entry, looked up): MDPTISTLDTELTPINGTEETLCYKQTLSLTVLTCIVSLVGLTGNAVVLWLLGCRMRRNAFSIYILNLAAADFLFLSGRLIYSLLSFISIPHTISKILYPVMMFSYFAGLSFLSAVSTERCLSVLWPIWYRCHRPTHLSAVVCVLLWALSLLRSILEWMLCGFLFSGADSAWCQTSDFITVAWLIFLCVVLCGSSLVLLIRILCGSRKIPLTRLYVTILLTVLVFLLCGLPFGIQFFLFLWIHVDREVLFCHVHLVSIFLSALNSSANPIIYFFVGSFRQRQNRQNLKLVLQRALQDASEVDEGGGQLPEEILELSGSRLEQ
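Test system: HEK293 cells stably expressing human MrgX1 receptor; amount: 15,000 cells per well; doses: compound delivered in addition one of three; times: overnight plating before 1 h dye loading; detection: Fluo-4 NW calcium-flux fluorescence, kinetic read; read-out basis: B-scored fluorescence response ratio; controls: positive and negative controls per plate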
MrgX1 antag = human MrgX1 receptor antagonism, primary screen; Q96LB2; MRGX1-HEK293 calcium flux, Fluo-4, BAM8-22 antagonism; active compounds read low; B-score at 10 µM; actives 1.3% (n = 310,000);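 active = calcium-response B-score plate-corrected more than 3 library SD below zero, starting fluorescence within 5 deviations, no agonist response on first addition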;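 also: peak minus trough fluorescence over baseline after final BAM8-22 challenge near maximal dose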
RGS4 block = inhibitors of human RGS4; P49798; HEK293 M3R/RGS4 inducible, Fluo-4 calcium flux; active compounds read high; triggered by carbachol at its EC20; B-score at 10 µM; actives 0.45% (n = 310,000);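 active = B-score, a plate-corrected calcium signal, over three deviations above library mean, with baseline fluorescence within five deviations of library mean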;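 also: RGS4 expression induced by doxycycline in cells with stable M3 receptor; B-score is computed from the integrated fluorescence ratio over baseline after carbachol; higher B-score means a larger calcium signal and so more RGS4 inhibition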
Target sequence (P49798 whole entry, looked up): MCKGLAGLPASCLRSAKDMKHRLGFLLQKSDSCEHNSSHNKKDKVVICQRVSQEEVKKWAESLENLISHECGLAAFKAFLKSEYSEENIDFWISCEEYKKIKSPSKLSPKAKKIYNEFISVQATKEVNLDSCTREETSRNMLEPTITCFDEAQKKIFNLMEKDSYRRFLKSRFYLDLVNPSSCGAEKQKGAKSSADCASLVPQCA
Kir21 block = inhibitors of mouse Kir2.1 inward-rectifier potassium channel; P35561; HEK293-Kir2.1, FluxOR thallium flux fluorescence; active compounds read low; B-score at 10 µM; actives 0.85% (n = 310,000);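 active = fluorescence ratio B-score at or below minus 3 SD of library scores, with starting-brightness B-score within 2 SD, cut at about -4.2 in these data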;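 also: channel flux triggered by added potassium and thallium sulfate stimulus; B-score of peak minus minimum fluorescence over baseline after thallium stimulus; more negative B-score means stronger Kir2.1 block with less thallium influx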
MrgX1 allo act = allosterically activates human MrgX1 receptor signaling | B-score at 10 µM | AID 588675 | MrgX1-HEK293, Fluo-4 calcium flux, FDSS; active compounds read high | actives 0.63% (n = 310,000);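 active = plate-corrected calcium response at least 3 library SD above typical, normal starting fluorescence, not activating the receptor alone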;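 also: compound read alongside a low EC10 to EC30 dose of BAM8-22 agonist; peak minus trough fluorescence over baseline measured at the second addition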
MrgX1 allo conf = human MrgX1 positive allosteric modulation, re-confirmation; shares compounds with MrgX1 allo act; MrgX1-HEK293, Fluo-4 calcium fluorescence, FDSS; activation (ratio percentage), % at 10 µM; actives 13% (n = 1,200); AID 602413;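 active = ratio at least 3 SD above the weak peptide control, stable starting fluorescence, no direct agonism earlier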;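 also: compound followed by low BAM8-22 agonist challenge near EC20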
MrgX1 ant reconf = confirmation of human MrgX1 receptor antagonists | MrgX1-HEK293, BAM8-22 calcium flux, Fluo-4; active compounds read low | shares compounds with MrgX1 antag | actives 19% (n = 2,300) | remaining BAM8-22 calcium response % of control (active compounds read low), % at 10 µM;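 active = remaining agonist calcium response no higher than 100% minus 3 SD of agonist-only control wells, with starting fluorescence near control levels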;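 also: agonist BAM8-22 given at a near maximal EC90 to ECmax level; peak minus minimum fluorescence divided by baseline after agonist addition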
HEK293 Ca flux = counter-screen for MrgX1 antagonists: effect in parental HEK293 cells; shares compounds with MrgX1 antag; Fluo-4 calcium fluorescence, FDSS; fluorescence ratio F(max-min)/F0 at 10 µM; actives 2% (n = 4,000); AID 624111;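 active = duplicate-averaged calcium fluorescence ratio at least three times the standard deviation of buffer wells, a nonspecific response in parental cells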
HEK293 Ca counter = counter-screen for MrgX1 allosteric activators: effect in parental HEK293 cells. fluorescence ratio F(max-min)/F0 at 10 µM. parental HEK293 calcium flux, Fluo-4 fluorescence ratio; active compounds read high. shares compounds with MrgX1 antag. actives 0.4% (n = 4,000);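 active = calcium fluorescence ratio, averaged over duplicates, at least 3 SD of the buffer-well ratio, meaning a nonspecific response in receptor-free cells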;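 also: untransfected parental HEK293 lacking MrgX1 used as counterscreen for MrgX1 allosteric activators; fluorescence change taken during the second addition on a kinetic imager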
HEK293 Ca cntr2 = counter-screen for MrgX1 activators: effect in parental HEK293 cells; actives 8.7% (n = 4,000); fluorescence ratio F(max-min)/F0 at 10 µM; Fluo-4 calcium fluorescence (FDSS); active compounds read high; shares compounds with MrgX1 antag;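 active = calcium fluorescence ratio at least three times the spread of buffer wells, meaning a non-specific response in parental cells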
* = called active by the depositor; i = inactive; x = not tested or not shown. In the library only some 4.1% were active in any assay of this set; here they are far more common.

SMILES	RGS4 act	MrgX1 ag	MrgX1 antag	RGS4 block	Kir21 block	MrgX1 allo act	MrgX1 allo conf	HEK293 Ca flux	HEK293 Ca counter	HEK293 Ca cntr2	others
Cc1ccc(S(=O)(=O)Nc2ccccc2C(=O)Nc2nc(-c3ccc(F)cc3)cs2)cc1	i	i	i	i	-1.5	i	x	x	x	x
C/C=C(\C)C(=O)N[C@@H](C)CN1C2=NC[C@H](C(C)C)N2C[C@H]1Cc1ccc(OC)cc1	i	x	x	i	-0.81	x	x	x	x	x
CC(C)N(C(=O)C[n+]1ccsc1N)c1ccccc1	i	i	i	i	-0.58	i	x	x	x	x
O=C(NCC1CCN(Cc2ccc(F)cc2)CC1)C1CCCN(c2ncnc3c2nc2n3CCCCC2)C1 (centres undefined)	i	i	i	i	0.47	i	x	x	x	x
Cc1snc2sc(C(=O)c3ccc(Br)cc3)c(N)c12	i	i	i	i	2.1	i	x	x	x	x
CC(=O)/C(=C(/O)c1ccccc1)c1nc2ccccc2[nH]1	i	i	i	i	-0.94	12*	i	i	i	i
CC(C)(C)C(=O)C[n+]1cccc(C(N)=O)c1	i	i	i	i	0.56	i	x	x	x	x
COc1ccc(-c2csc(NC(=O)CCCc3nc4ccccc4c(=O)[nH]3)n2)cc1OC	-7.4*	i	i	i	-0.2	11*	i	i	i	i
CCNC(=O)CN1c2cccc3cccc(c23)S1(=O)=O	i	i	i	i	-0.45	22*	i	i	i	i
COc1ccc(NC(C)(C)c2nnnn2-c2c(C)cccc2C)cc1	i	i	i	i	-0.23	6.6*	i	i	i	i
Cc1cc(C)c(OCC(=O)Nc2ccccc2N2CCOCC2)c(C)c1	i	i	i	i	-2	6.9*	i	i	i	i
CCc1n[nH]c(=S)n1/N=C/C(C)=C\c1ccccc1	i	i	i	i	0.15	6.6*	i	i	i	i
CC1=CSC2=NC(=O)/C(=C/c3cccc(OC(=O)c4ccco4)c3)C(=N)N12	i	i	i	i	0.15	29*	12%*	i	i	i
O=c1[nH]c(Nc2ccccc2Cl)cc2ccccc12	i	i	i	i	-0.62	8*	i	i	i	i
Cc1ccc(Nc2cc(C)c3ccc(O)cc3n2)cc1C	i	i	i	i	-5.1*	10*	i	i	i	i
O=C1NC(c2cccs2)C(C(=O)c2ccccc2)C(O)(C(F)(F)F)N1 (centres undefined)	i	i	i	i	-0.66	i	x	x	x	x
Cc1ccc(C(=O)c2cn[nH]c2-c2cc(Cl)ccc2O)cc1	i	i	i	i	0.25	11*	i	i	i	i
COc1ccc(N=C2S/C(=C\c3ccc(OCC(=O)O)cc3)C(=O)N2CCc2c[nH]c3ccccc23)cc1	i	x	x	i	0.03	x	x	x	x	x
COc1cc(/C=C/c2cccc[n+]2C)ccc1OCC(=O)Nc1ccccc1C	i	i	i	i	1.6	i	x	x	x	x
COc1cc(/C=C(\C#N)C(=O)Nc2cccc(C(=O)O)c2)ccc1OCc1ccc(Cl)cc1	i	i	i	i	0.01	i	x	x	x	x
Cc1cc(C)c(C#N)c(SCCN2CCOCC2)n1	i	i	i	i	-1	i	x	x	x	x
COc1ccc(OCC(=O)N2CCN(S(=O)(=O)c3ccc(Cl)cc3)CC2)cc1	i	i	i	i	1.7	14*	i	i	i	i
CCn1c(=O)c([N+](=O)[O-])c(NCC(O)c2ccccc2)c2ccccc21 (centres undefined)	i	i	i	i	-0.39	i	x	x	x	x
COc1ccc(OC)c(-c2csc(NC(=O)Cc3cccs3)n2)c1	i	i	i	i	1.8	7.2*	i	i	i	i
c1ccc(-n2nnc3ccccc32)nc1	i	i	i	i	0.23	i	x	x	x	x
SMILES	RGS4 act	MrgX1 ag	MrgX1 antag	RGS4 block	Kir21 block	MrgX1 allo act	MrgX1 allo conf	HEK293 Ca flux	HEK293 Ca counter	HEK293 Ca cntr2	others
COc1ccc(S(=O)(=O)N2CCC(C(=O)NCC3CC3)CC2)cc1	i	i	i	i	-2.4	13*	i	i	i	i
COC(=O)c1ccc(NS(=O)(=O)c2ccc(Cl)cc2)o1	i	i	i	i	0.98	22*	12%*	i	i	i
Cn1c(=O)c2c(nc(CN3CCc4ccccc4C3)n2Cc2ccccc2)n(C)c1=O	i	i	i	i	-0.14	17*	13%*	i	i	i
Cc1ccc(S(=O)(=O)/N=C2/C=C(Sc3ncn[nH]3)C(=O)c3ccccc32)cc1	x	i	i	x	x	i	x	x	x	x
C=CCOc1c(CCC)cc(CCC)cc1C(N)=O	i	i	i	i	-2.8	24*	i	i	i	i
COc1cc(-c2noc(C)c2-c2ccc(N(C)C)nc2)cc(OC)c1OC	i	i	-5*	i	0.41	7.7*	i	i	i	i	MrgX1 ant reconf=i
CN(C)/C(=N\S(=O)(=O)c1ccccc1)c1ccccc1	i	i	i	i	-1.6	i	x	x	x	x
Cc1cccc2sc(NS(=O)(=O)c3ccccc3)nc12	i	i	i	i	-2.5	8.3*	i	i	i	i
Cc1ccc(OCC(=O)Nc2ccccc2-c2ccccc2)cc1	i	i	i	i	1.7	6.6*	i	i	i	i
O=C(NNC(=S)NC(=O)c1ccc(Br)cc1)c1cccc([N+](=O)[O-])c1	i	i	i	i	0.01	i	x	x	x	x
